Compound activity: PubChem BioAssay, several laboratories
D1 allo mod: allosterically modulates the human D1 dopamine receptor; HEK293 D1, CRE-luciferase, dopamine EC30 potentiation; actives deviate in either direction; B-score at 10 µM; 58,000 compounds, 5.9% hits;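 active means luminescence count or its row- and column-corrected plate score outside the 99.7% band of the plate's sample wells, on either side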
M1 antag: blocks the rat M1 muscarinic receptor response to acetylcholine; P08482; CHO-M1 cells, Fluo-4 calcium, ACh EC80 antagonist mode; hits give low values; B-score at 10 µM; 64,000 compounds, 3.4% hits;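 active means calcium fluorescence response, raw or row-and-column corrected B-score, differing from the plate sample mean either way at a set confidence level, mostly lower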
RORa activator: activates the human nuclear receptor RORA; CHO-K1 Gal4-RORA LBD luciferase reporter, luminescence; percent increase over mock-subtracted basal signal; P35398; AID 560; 65,000 compounds, 1.5% hits; activation, % at 10 µM;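 active means activation above the mean of all tested compounds plus 3 SD, cut at about 49% in these data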
Htt clearance: compounds clearing mutant huntingtin protein; HeLa Exon1htt(103Q)mCFP, aggregate imaging; zero = plate's median compound well; inhibition, % at 1.5 µM; 47,000 compounds, 0.42% hits; AID 853;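 active means inhibition of aggregate fluorescence above about 70%, also judged a hit by eye on the cell image, limit read from the data, passing the limit was not always enough; inconclusive means no rule stated for this call; inactive means not judged a hit on image review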;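 further: cells exposed to compound for three days before fixation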
M1 ag: agonists of M1 muscarinic receptor; CHO-M1 cells, Fluo-4 calcium fluorescence, agonist mode; hits give high values; B-score at 10 µM; 64,000 compounds, 3% hits;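 active means fluorescence rise, raw or as B-score row- and column-corrected plate score, outside the 99.7% band of its plate's samples, either direction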
SF-1 act: SF-1 (human) activation; 65,000 compounds, 1.9% hits; Q13285; activation, % at 10 µM; AID 522; CHO-K1 Gal4-SF-1 LBD luciferase reporter; % increase over DMSO SF-1-specific signal;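 active means activation above the mean activation of all tested compounds plus 3 SD, cut at about 50% in these data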
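Material: Gal4–SF-1 LBD one-hybrid luciferase reporter in CHO-K1 cells | Amount: 4,000 cells per well | Compound dosing: 10 µM single point, 1% DMSO | Schedule: 20 h compound treatment, 37 °C | Measured by: SteadyLite luciferase luminescence | Evaluation: Percent activation versus DMSO | Control set: DMSO-treated SF-1-transfected cells as negative, DMSO-treated mock-transfected cells lacking SF-1 as background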
M1 agonist conf: confirmation of rat M1 muscarinic receptor agonists | AID 1488 | shares compounds with M1 ag | CHO-M1 cells, Fluo-4 calcium fluorescence, agonist mode; actives lie on both sides | fluorescence change (max-min) at 10 µM | 1,700 compounds, 19% hits;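 active means fluorescence change differs from the solvent-only DMSO control mean at a set confidence level in both duplicate runs; inconclusive means differs from solvent-only control mean in just one of two runs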;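 further: an EC20 dose of acetylcholine follows compound addition during the same imaging run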
M4 ag counter: rat M4 muscarinic agonism, M1 counter-screen | shares compounds with M1 ag | 1,700 compounds, 9% hits | fluorescence change (max-min) at 10 µM | AID 1741 | CHO M4/Gqi5 cells, Fluo-4 calcium fluorescence, agonist mode; actives lie on both sides;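 active means fluorescence change differing from the plate's solvent-only control wells at 99.7% confidence in both duplicates, whether higher or lower; inconclusive means differs from solvent controls in only one of two duplicates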
Target sequence (P08485 whole entry, looked up): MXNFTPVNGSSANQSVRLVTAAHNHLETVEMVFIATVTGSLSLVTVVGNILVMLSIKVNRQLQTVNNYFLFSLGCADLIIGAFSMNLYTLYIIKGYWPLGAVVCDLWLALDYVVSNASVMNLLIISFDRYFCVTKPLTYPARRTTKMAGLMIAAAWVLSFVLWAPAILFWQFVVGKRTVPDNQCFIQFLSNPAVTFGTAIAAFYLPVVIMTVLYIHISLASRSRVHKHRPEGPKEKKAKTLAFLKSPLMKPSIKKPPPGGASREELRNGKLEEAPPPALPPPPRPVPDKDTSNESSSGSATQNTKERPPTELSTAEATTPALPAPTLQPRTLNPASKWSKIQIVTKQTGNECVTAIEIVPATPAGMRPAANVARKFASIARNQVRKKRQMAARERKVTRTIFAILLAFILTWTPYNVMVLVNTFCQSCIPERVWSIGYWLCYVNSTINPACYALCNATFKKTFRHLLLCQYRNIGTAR
Numbers stand for hits; n = inactive; u = inconclusive; x = no result given. In the library only some 11% were active in any assay of this set; here they are far more common.

SMILES	D1 allo mod	M1 antag	RORa activator	Htt clearance	M1 ag	SF-1 act	M1 agonist conf	M4 ag counter
COc1ccc(CCNc2oc(COc3ccc(Br)cc3)nc2C#N)cc1OC	x	n	x	n	4.9	x	-24	-72
COc1[nH]c(/N=C/c2ccccc2)c(C#N)c1C#N	n	n	n	n	10.4	n	u	n
COC(=O)C1=C(C)N=c2s/c(=C/c3cccs3)c(=O)n2C1c1cccs1 (centres undefined)	n	n	n	n	n	n	x	x
Cc1ccc(C)c(N2CCN(c3ncnc4c3cnn4-c3ccccc3)CC2)c1	n	n	n	x	n	n	x	x
O=C(CNC(=O)c1ccco1)OC(C(=O)c1ccccc1)c1ccccc1 (centres undefined)	x	n	n	n	6.71	n	n	u
O=C(CSc1nc(-c2ccco2)cc(C(F)(F)F)n1)NCCCn1ccnc1	n	n	n	n	10	n	n	n
COc1cc(OC)c(-c2nnc(-c3ccc(OC)c(OC)c3OC)o2)cc1OC	n	n	n	n	4.47	n	-29.9	n
O=C(Nc1cccc(NC(=O)c2ccc(-c3cccc(Br)c3)o2)c1)c1ccco1	-3.4	n	n	n	7.8	n	u	n
NS(=O)(=O)c1ccc(CCNC2CC(=O)N(Cc3ccccc3)C2=O)cc1 (centres undefined)	n	n	n	x	n	n	x	x
Cc1ccc(S(=O)(=O)N2CCN(S(C)(=O)=O)C2c2ccccc2)cc1 (centres undefined)	n	n	n	x	2.7	n	-41	u
O=C(c1cccs1)c1no[n+]([O-])c1C(=O)c1cccs1	n	-3.2	n	x	12	n	n	n
Cc1ccc(C(=O)Nc2nc3ccccc3n3nnnc23)cc1	x	x	x	n	x	x	x	x
O=C(COc1cc(Cl)c(Cl)cc1Cl)Nn1cnnc1	n	n	n	n	n	n	x	x
CCNC(=O)C(=O)NCCc1ccc(Cl)cc1	x	x	x	n	x	x	x	x
CCCCc1n[nH]c2c1/C(=N/O)CC(c1ccccc1)C2 (centres undefined)	n	n	n	n	n	n	x	x
CCN(CC)c1ccc(NC(=O)c2cccnc2)cc1	x	x	x	n	x	x	x	x
CCNc1nc(NC(C)C)nc(N(C#N)C(C)C(=O)N(C)C)n1 (centres undefined)	x	n	n	x	n	n	x	x
Cc1nn(-c2ccccc2)c(N2CCCC2)c1/C=N/n1cnc2scc(-c3ccccc3)c2c1=O	n	-2.4	n	n	9.1	n	n	n
Cc1occc1-c1nnc(SCC(=O)N2CCN(c3ccccc3F)CC2)n1C	n	n	n	x	n	n	x	x
CCN(CC)CCN1C(=O)C(=O)/C(=C(/O)c2c(C)[nH]c(C(=O)OC)c2C)C1c1ccco1 (centres undefined)	n	n	n	n	n	n	x	x
Cc1ccc2c(c1)cc(CN(Cc1cccs1)C(=O)c1ccco1)c1nnnn12	x	n	n	x	n	n	x	x
O=C1c2ccccc2C(=O)N1CCCC(=O)N1CCCc2ccccc21	n	n	n	x	n	n	x	x
Cn1cccc1C(=S)N=P(C1CCCCC1)(N1CCOCC1)N1CCOCC1	n	n	n	x	n	n	x	x
Cc1ccc(OCCn2cc(C#N)c3ccccc32)cc1	x	x	x	n	x	x	x	x
CCn1c(C(=O)N2CCC(C(=O)NCCCSC3CCCCC3)CC2)cc2sccc21	n	n	n	n	2.5	n	-19	n
SMILES	D1 allo mod	M1 antag	RORa activator	Htt clearance	M1 ag	SF-1 act	M1 agonist conf	M4 ag counter
CCCCN(C)CCn1c(=S)[nH]c2ccc(N3CCOCC3)cc2c1=O	n	n	n	x	n	n	x	x
COc1ccc(OC)c(N/C(C)=C/C(=O)c2ccc(C)o2)c1	n	n	n	n	5.9	n	u	n
Cc1sc(NC(=O)CSc2nnnn2C2CCCCC2)c(C#N)c1C	x	x	x	n	x	x	x	x
O=C(CCCCCn1c(=O)[nH]c2ccccc2c1=O)N1CCN(Cc2ccc3c(c2)OCO3)CC1	n	n	n	n	3.7	n	n	n
CCOc1ccc(-n2c(SCC(=O)Nc3ccccc3C)n[nH]c2=O)cc1	x	x	x	n	x	x	x	x
Cc1cccc2cc(CN(Cc3ccc(F)cc3)C(=O)N(C)C)c3nnnn3c12	n	n	n	n	6.2	n	u	n
O=C(CCCn1c(=S)[nH]c2cc3c(cc2c1=O)OCO3)N1CCN(c2ccccc2)CC1	n	n	n	x	3.2	n	u	n
CCN1CCN(c2cc(C)c3cc(NC(=O)c4ccc(Br)o4)ccc3n2)CC1	-2.5	-4.4	n	n	3	n	n	n
CC(=O)NCCc1ccc(S(=O)(=O)N2CCOCC2)cc1	n	n	n	n	2.23	n	n	n
C=CCN1C(c2ccc(OCC)cc2)=CS/C1=C(\C#N)c1nnc2n1CCCCC2	n	n	n	x	6.6	n	n	n
CCOC(=O)N1CCN(S(=O)(=O)c2ccc(C)cc2)C1c1ccccc1 (centres undefined)	n	n	n	n	3.2	n	n	n
Cc1c(C(=O)NCCC2=CCCCC2)oc2ccc(S(=O)(=O)N3CCOCC3)cc12	x	-2.93	n	n	15.4	n	u	n
Cc1cc(C)c2cc3c(ccn3C3OC[C@H](O)[C@H](O)[C@H]3O)cc2n1 (some centres undefined)	n	n	n	x	36	n	201	n
CN(C(=O)c1cnc(N2CCN(c3ncccn3)CC2)c2ccccc12)c1ccc(Cl)cc1	n	n	n	n	5.32	n	n	u
Cc1cc(C(=O)CSc2n[nH]c(-c3ccccc3F)n2)c(C)n1Cc1cccs1	x	x	x	n	x	x	x	x
O=C(OCc1cccs1)c1ccccc1NS(=O)(=O)c1ccc2c(c1)OCCO2	n	n	n	n	4	n	n	n
COc1ccc2c(c1OC)C(=O)N1c3ccccc3C(=O)N(c3ccc(F)cc3)C21 (centres undefined)	x	n	n	n	13	n	n	n
Cc1cccn2c(=O)c3cc(C(=O)N4CCc5ccccc54)n(C)c3nc12	n	n	n	x	n	n	x	x
O=C1CCC(=O)N1CNc1ccc(Oc2ccccc2)cc1	n	n	n	n	-3.2	n	u	n
CC(C)OCCCn1c(=NC(=O)c2ccncc2)c(C#N)cc2c(=O)n3ccccc3nc21	n	n	n	x	25	n	219	u
CCCC(C(=O)NCc1ccco1)N(C(=O)CNS(=O)(=O)c1ccccc1)c1ccccc1OC (centres undefined)	n	n	n	n	n	n	x	x
CCOC(=O)c1c(NC(=O)c2ccn(CC)n2)sc2c1CCCC2	n	n	n	x	n	n	x	x
O=C(OCn1nnc2ccccc2c1=O)C1COc2ccccc2O1 (centres undefined)	n	n	n	n	n	n	x	x
Cc1cccc(N2CCN(C(=O)CCn3c(=S)[nH]c4cc5c(cc4c3=O)OCO5)CC2C)c1 (centres undefined)	n	n	n	n	2.5	n	n	n
Cc1ccc(C(=O)OCc2nnc(-c3ccccc3)o2)o1	n	n	n	x	n	n	x	x
CC1(C)CC(=O)C2=C(C1)OC(N)=C(C#N)C21CCN(Cc2ccccc2)CC1	n	n	n	x	6.94	n	n	n
